The target in data set [1] is T1, Glycogen [starch] synthase, muscle (Homo sapiens) (UniProt P13807).
T1 sequence (whole entry): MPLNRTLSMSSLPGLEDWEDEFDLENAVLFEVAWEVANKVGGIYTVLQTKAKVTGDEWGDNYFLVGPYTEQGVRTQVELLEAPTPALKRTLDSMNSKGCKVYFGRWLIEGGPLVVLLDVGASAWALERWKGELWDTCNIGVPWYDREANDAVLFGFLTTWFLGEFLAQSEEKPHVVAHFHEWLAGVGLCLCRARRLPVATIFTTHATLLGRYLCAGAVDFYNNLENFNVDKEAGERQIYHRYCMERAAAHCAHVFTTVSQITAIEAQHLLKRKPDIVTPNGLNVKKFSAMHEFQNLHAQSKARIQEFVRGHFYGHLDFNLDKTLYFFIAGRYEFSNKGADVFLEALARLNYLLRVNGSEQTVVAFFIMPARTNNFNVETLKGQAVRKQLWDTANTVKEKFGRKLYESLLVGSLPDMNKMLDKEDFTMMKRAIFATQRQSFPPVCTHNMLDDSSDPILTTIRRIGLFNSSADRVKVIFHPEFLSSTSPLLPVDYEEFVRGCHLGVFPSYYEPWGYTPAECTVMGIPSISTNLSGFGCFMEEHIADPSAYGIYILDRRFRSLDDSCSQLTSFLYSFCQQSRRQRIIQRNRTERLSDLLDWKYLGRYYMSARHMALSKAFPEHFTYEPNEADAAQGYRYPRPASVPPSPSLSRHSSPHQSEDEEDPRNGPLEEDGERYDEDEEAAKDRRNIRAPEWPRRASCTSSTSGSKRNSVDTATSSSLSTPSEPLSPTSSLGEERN
The data set can be described thus: Activation of human recombinant muscle GYS1 expressed in insect sf9 cells using glycogen and UDP-glucose as substrates assessed as concentration required to 200% activation by spectrophotometry. Summed up:
(§1)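 Recombinant human muscle GYS1 (partially purified from sf9 cells) is read in a pyruvate kinase/lactate dehydrogenase-coupled assay at room temperature. Compounds are diluted in 30 mM glycylglycine pH 7.3, 40 mM KCl, 20 mM MgCl2, 9.2% DMSO, ±20 mM glucose-6-phosphate. The substrate mix holds glycogen, UDP-glucose, PEP and NADH, all as solution concentrations. NADH loss is read at 340 nm every 3 min for 15 min. EC50 is half-maximal activation, SC200 is the concentration doubling activity, and dose-response runs are in triplicate.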

In data set [2] the target is T1, Glycogen [starch] synthase, muscle (Homo sapiens). The data set is described as follows: Activation of human recombinant muscle GYS1 expressed in insect sf9 cells using glycogen and UDP-glucose as substrates at 75 uM by spectrophotometry relative to control. Summed up: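 Same coupled GYS1 assay (sf9-derived human muscle enzyme, PK/LDH coupling, NADH absorbance at 340 nm read every 3 min over 15 min, room temperature). Activation is expressed as fold increase over control at the highest concentration tested.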

Data set [3] addresses T2, Glycogen [starch] synthase, muscle (Homo sapiens, UniProt P13807).
T2 sequence (P13807 whole entry): T1 sequence (whole entry)
The data set can be described thus: Activation of human recombinant muscle GYS1 expressed in insect sf9 cells using glycogen and UDP-glucose as substrates by spectrophotometry. The essentials: as §1

The nature of data set [4]: AUC in C57 mouse at 10 mg/kg, po. The settings on record: plasma. More on the design: dose 10 mg/kg, route oral. In kind it is ADME, organism-based. Summed up: (§2)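 C57 mice get a single oral dose of 10 mg/kg as an aqueous suspension in 0.1 M phosphate buffer, pH 7.4, containing 10% PEG 400 by volume. Plasma exposure is measured and reported as Cmax and AUC.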
Data set [5] is described as follows: Cmax in C57 mouse at 10 mg/kg, po. In kind it is ADME, organism-based. More on the design: dose 10 mg/kg, route oral. Conditions: in vivo; call rule not given here. The essentials:
as §2

In a further data set the test system is Mus musculus. The data set can be described thus: Drug metabolism in po dosed C57 mouse assessed as conversion to ortho-aminobenzoic acid in plasma. In kind it is ADME, organism-based. Conditions: in vivo.

In general, EC50 refers to the concentration at which the effect is half-maximal. For orientation: AUC means concentration integrated over time. A higher AUC goes with more exposure. By Cmax is commonly meant the peak of the concentration-time curve.

Take `COCCn1[nH]c2c(COc3ccc(-c4cc(F)c(F)cc4OC)cc3)cccc2c1=O`: in data set [1], the Activity was 0.11 µM. Besides, the fold change (FC) in data set [2] was found to be 4.4. Besides, the EC50 in data set [3] turned out to be 370 nM.
On the same counts, the results for `O=c1c2cccc(COc3ccc(-c4cc(F)c(F)cc4F)cc3)c2[nH]n1C[C@@H](O)CO` are 0.32 µM, 3.3 and 680 nM.
`COc1cc(F)c(F)cc1-c1ccc(OCc2cccc3c(=O)n(CC(=O)O)[nH]c23)cc1`: in data set [1], the Activity was determined as 0.06 µM. The fold change (FC) in data set [2] was found to be 3.2. Also, in data set [3], the EC50 was 200 nM.
On to `COc1cc(F)c(F)cc1-c1ccc(OCc2cccc3c(=O)n(C)[nH]c23)cc1`, for which the Activity in data set [1] amounted to 0.07 µM. The fold change (FC) in data set [2] amounted to 5.4. The EC50 in data set [3] was found to be 320 nM.
For the compound `COc1cc(F)c(F)cc1-c1ccc(OCc2cccc3c(=O)n(C[C@@H](O)CO)[nH]c23)cc1`, the Activity in data set [1] came out at 0.06 µM. Besides, the fold change (FC) in data set [2] worked out at 3.1. Moreover, in data set [3], the EC50 turned out to be 270 nM.
In the case of `COCCn1[nH]c2c(COc3ccc(-c4cc(F)c(F)cc4F)cc3)cccc2c1=O`, the Activity in data set [1] came to 0.52 µM. Further, the fold change (FC) in data set [2] was determined as 3. For the same compound, the EC50 in data set [3] stood at 790 nM.
Take `O=c1c2cccc(COc3ccc(-c4cc(F)c(F)cc4F)cc3)c2[nH]n1C[C@H](O)CO`: the Activity in data set [1] worked out at 0.41 µM. Also, the fold change (FC) in data set [2] was determined as 3. Also, the EC50 in data set [3] turned out to be 580 nM.
For `Cc1cc(F)c(F)cc1-c1ccc(OCc2cccc3c(=O)n(-c4ccc(F)cc4)[nH]c23)cc1`, the Activity in data set [1] was found to be 1.86 µM. Further, the fold change (FC) in data set [2] is 2.5. In addition, the EC50 in data set [3] amounted to 1470 nM.
On the same counts, the results for `O=c1c2cccc(COc3ccc(-c4cc(F)c(F)cc4F)cc3)c2[nH]n1-c1cccnc1` are 2.75 µM, 5.8 and 4010 nM.
Consider `Cc1cc(F)c(F)cc1-c1ccc(OCc2cccc3c(=O)n(C[C@H](O)CO)[nH]c23)cc1`, for which the Activity in data set [1] is 0.11 µM. The fold change (FC) in data set [2] came to 3.3. Besides, the EC50 in data set [3] is 340 nM.
For `O=c1c2cccc(COc3ccc(-c4cc(F)c(F)cc4Cl)cc3)c2[nH]n1C[C@@H](O)CO` the same measures were 0.25 µM, 3.6 and 260 nM.
For `Cc1cc(F)c(F)cc1-c1ccc(OCc2cccc3c(=O)n(C[C@@H](O)CO)[nH]c23)cc1` the same measures were 0.1 µM, 3 and 230 nM.
Consider `COc1cc(F)c(F)cc1-c1ccc(OCc2cccc(C(=O)N(C)CC(=O)O)c2)cc1`, for which the fold change (FC) in data set [2] is 6.8. In data set [3], the half-maximal effective concentration (EC50) was 100 nM.
Take `COc1cc(F)c(F)cc1-c1ccc(OCc2cccc3c(=O)n(-c4ccc(F)cc4)[nH]c23)cc1`: in data set [1], the Activity is 2.01 µM. For the same compound, the fold change (FC) in data set [2] came out at 2.8. Moreover, in data set [3], the EC50 came out at 1370 nM.
As to `O=c1c2cccc(COc3ccc(-c4cc(F)c(F)cc4Cl)cc3)c2[nH]n1-c1cccnc1`, the Activity in data set [1] turned out to be 1.14 µM. Further, the fold change (FC) in data set [2] is 6.1. For the same compound, the EC50 in data set [3] came to 1860 nM.
For `Cc1cc(F)c(F)cc1-c1ccc(OCc2cccc3c(=O)n(CC(=O)O)[nH]c23)cc1`, the Activity in data set [1] is 0.33 µM. The fold change (FC) in data set [2] was found to be 3.7. In addition, in data set [3], the EC50 was 420 nM.
As for `O=C(O)Cn1[nH]c2c(COc3ccc(-c4cc(F)c(F)cc4F)cc3)cccc2c1=O`, the Activity in data set [1] was determined as 0.69 µM. The fold change (FC) in data set [2] amounted to 3.6. For the same compound, the EC50 in data set [3] is 1200 nM.
With `COc1cc(F)c(F)cc1-c1ccc(OCc2cccc(C(=O)N3CCC[C@H]3C(=O)O)c2)cc1`, the fold change (FC) in data set [2] is 5.4. Besides, the EC50 in data set [3] is 140 nM.
Turning to `COc1cc(F)c(F)cc1-c1ccc(OCc2cccc(C(=O)N(C)CCO)c2)cc1`, the fold change (FC) in data set [2] stood at 7.3. The EC50 in data set [3] was 4100 nM.
Regarding `O=C(O)[C@@H]1CCCN1C(=O)c1ccc(COc2ccc(-c3ccccc3)cc2)o1`, the fold change (FC) in data set [2] is 5.8. Moreover, the EC50 in data set [3] turned out to be 15100 nM.
With `O=c1c2cccc(COc3ccc(-c4cc(F)c(F)cc4F)cc3)c2[nH]n1CCO`, the Activity in data set [1] came out at 0.22 µM. The AUC in data set [4] turned out to be 3590 ng·h/mL. Also, the Cmax in data set [5] was 1350 ng/mL. Moreover, the fold change (FC) in data set [2] was determined as 5.5. The EC50 in data set [3] came to 770 nM.
For `COc1cc(F)c(F)cc1-c1ccc(OCc2cccc(C(=O)N(C)CC(O)CO)c2)cc1` (stereo unspecified), the fold change (FC) in data set [2] came to 6.6. Besides, the EC50 in data set [3] is 10300 nM.
For `Cn1[nH]c2c(COc3ccc(-c4cc(F)c(F)cc4F)cc3)cccc2c1=O`, the Activity in data set [1] turned out to be 0.49 µM. In data set [4], this compound had an AUC of 746 ng·h/mL. The compound further showed a Cmax in data set [5] of 254 ng/mL. In addition, the fold change (FC) in data set [2] amounted to 6.8. In data set [3], the EC50 was 1780 nM.
Consider `COc1cc(F)c(F)cc1-c1ccc(OCc2cccc3c(=O)n(C[C@H](O)CO)[nH]c23)cc1`, for which the Activity in data set [1] is 0.07 µM. Besides, the fold change (FC) in data set [2] was determined as 3.3. Further, in data set [3], the EC50 worked out at 250 nM.
With `O=c1o[nH]c2c(COc3ccc(-c4cc(F)c(F)cc4F)cc3)cccc12`, in data set [1], the Activity was 0.41 µM. In addition, the Drug metabolism entry with Mus musculus is recorded as “Active”. Also, in data set [2], the fold change (FC) was determined as 4. Besides, the EC50 in data set [3] was 1000 nM.
Consider `O=c1c2cccc(COc3ccc(-c4cc(F)c(F)cc4Cl)cc3)c2[nH]n1C[C@H](O)CO`, for which the Activity in data set [1] is 0.16 µM. For the same compound, the fold change (FC) in data set [2] worked out at 3.5. In addition, the EC50 in data set [3] turned out to be 300 nM.
As for `Cc1cc(F)c(F)cc1-c1ccc(OCc2cccc3c(=O)n(C)[nH]c23)cc1`, the Activity in data set [1] is 0.13 µM. For the same compound, the fold change (FC) in data set [2] is 3. In addition, in data set [3], the EC50 turned out to be 240 nM.

The values above are taken from ChEMBL document CHEMBL2380243, “Design and synthesis of 2-N-substituted indazolone derivatives as non-carboxylic acid glycogen synthase activators” (Bioorg Med Chem Lett, 2013).
